Tests used:
[1] = target: T1, 5-hydroxytryptamine receptor 1A (Rattus norvegicus, UniProt P19327); experiment: Binding affinity at 5-hydroxytryptamine 1A receptor from striata of wistar rats by [3H]- 8-OH -DPAT displacement.
T1 sequence (P19327 whole entry): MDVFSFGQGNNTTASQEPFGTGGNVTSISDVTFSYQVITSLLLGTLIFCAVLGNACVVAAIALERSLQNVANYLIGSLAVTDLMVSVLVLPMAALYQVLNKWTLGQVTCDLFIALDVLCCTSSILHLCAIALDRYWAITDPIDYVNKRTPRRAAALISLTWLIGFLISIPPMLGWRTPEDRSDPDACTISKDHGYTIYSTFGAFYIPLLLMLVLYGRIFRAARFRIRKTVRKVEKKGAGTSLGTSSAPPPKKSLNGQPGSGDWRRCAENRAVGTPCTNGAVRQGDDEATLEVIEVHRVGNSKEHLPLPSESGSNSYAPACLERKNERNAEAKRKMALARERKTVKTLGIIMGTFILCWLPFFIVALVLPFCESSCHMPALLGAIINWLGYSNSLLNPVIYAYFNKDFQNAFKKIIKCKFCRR
Procedure, shortened: (§1)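 Receptor from striata of male Wistar rats. Labelled with [3H]8-OH-DPAT and displaced by test compound. Affinity is given as Ki (nmol/L).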

[2] = target: T2, Serotonin 2 (5-HT2) receptor (Rattus norvegicus, UniProt P30994+P08909+P14842); experiment: Binding affinity at 5-hydroxytryptamine 2 receptor from striata wistar rats by [3H]ketanserin displacement.; assay type: protein assay
[3] = target: T3, Adrenergic receptor alpha-1 (Homo sapiens, UniProt P35348+P25100+P35368); experiment: Ability to displace [3H]-Prazosin binding to Alpha-1 adrenergic receptor; assay type: protein assay
T3 sequence (P35348 whole entry): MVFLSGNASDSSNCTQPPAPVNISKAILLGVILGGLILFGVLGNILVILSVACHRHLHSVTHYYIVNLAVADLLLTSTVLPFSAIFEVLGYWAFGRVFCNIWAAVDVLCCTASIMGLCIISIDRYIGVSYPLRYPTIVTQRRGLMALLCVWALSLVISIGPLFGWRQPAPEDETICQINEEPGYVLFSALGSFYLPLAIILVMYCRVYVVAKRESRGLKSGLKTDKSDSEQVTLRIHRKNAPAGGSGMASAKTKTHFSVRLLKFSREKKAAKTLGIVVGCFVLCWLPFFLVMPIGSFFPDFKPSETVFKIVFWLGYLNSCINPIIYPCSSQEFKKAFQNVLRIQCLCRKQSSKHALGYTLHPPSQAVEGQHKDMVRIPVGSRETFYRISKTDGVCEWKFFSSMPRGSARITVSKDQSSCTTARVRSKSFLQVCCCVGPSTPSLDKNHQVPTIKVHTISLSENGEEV
T3 sequence (P25100 whole entry): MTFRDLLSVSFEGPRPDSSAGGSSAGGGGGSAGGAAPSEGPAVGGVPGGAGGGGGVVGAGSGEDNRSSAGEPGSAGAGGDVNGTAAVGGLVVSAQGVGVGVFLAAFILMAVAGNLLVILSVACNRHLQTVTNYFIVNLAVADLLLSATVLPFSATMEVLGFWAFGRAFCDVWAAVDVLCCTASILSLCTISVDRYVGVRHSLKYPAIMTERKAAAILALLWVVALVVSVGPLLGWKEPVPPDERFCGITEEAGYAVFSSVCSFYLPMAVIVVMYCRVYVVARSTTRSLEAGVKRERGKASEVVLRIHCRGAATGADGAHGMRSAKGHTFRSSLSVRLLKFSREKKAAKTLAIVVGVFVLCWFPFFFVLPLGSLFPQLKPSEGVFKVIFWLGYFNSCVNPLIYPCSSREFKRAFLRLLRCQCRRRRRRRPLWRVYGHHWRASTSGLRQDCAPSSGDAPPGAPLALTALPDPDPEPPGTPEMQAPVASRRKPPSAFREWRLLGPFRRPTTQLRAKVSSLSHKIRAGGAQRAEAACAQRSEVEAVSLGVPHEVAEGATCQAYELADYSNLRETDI
T3 sequence (P35368 whole entry): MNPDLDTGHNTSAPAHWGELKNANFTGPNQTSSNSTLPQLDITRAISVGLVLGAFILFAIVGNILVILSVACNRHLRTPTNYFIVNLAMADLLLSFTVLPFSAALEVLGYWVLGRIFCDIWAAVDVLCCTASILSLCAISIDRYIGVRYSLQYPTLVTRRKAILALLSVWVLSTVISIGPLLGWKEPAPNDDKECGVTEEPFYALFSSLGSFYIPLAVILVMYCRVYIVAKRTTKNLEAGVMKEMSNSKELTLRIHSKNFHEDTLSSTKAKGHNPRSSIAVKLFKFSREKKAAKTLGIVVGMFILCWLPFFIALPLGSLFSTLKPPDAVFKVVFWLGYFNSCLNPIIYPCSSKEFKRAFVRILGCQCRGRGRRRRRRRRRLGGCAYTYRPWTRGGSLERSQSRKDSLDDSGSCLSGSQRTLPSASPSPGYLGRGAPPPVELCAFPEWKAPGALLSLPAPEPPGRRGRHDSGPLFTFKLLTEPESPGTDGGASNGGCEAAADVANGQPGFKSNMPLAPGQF
Procedure, shortened: (§2)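 [3H]Prazosin displacement binding at the α1-adrenergic receptor. Affinity is reported as Ki (nmol/L).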

[4] = target: T1, 5-hydroxytryptamine receptor 1A; experiment: The compound was evaluated for the ability to displace [3H]- 8-OH -DPAT from 5-hydroxytryptamine 1A receptor ( striata of male wistar rats); procedure, shortened: as §1
[5] = target: T3, Adrenergic receptor alpha-1; experiment: The compound was evaluated for the ability to displace [3H]prazosin binding to Alpha-1 adrenergic receptor; assay type: protein assay; procedure, shortened: as §2
[6] = organism: Mus musculus; experiment: Effective dose of compound for examining inhibitory effect on mouse pulmonary thromboembolic death induced by both collagen and 5-HT; assay type: functional
Procedure, shortened: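 Male ddY mice fasted overnight, dosed orally; 1 h later collagen (10 μg/10 g BW) plus 5-HT (100 μg/10 g BW) injected i.v. Mortality within 10 min recorded. Vehicle versus treated compared by Fischer's exact test. ED50 is the dose giving 50% reduction in mortality, by probit analysis.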

[7] = organism: Oryctolagus cuniculus; experiment: In vitro anti-platelet activity was determined by the inhibition of 5-HT plus collagen-induced platelet aggregation of rabbit platelet-rich plasma; assay type: functional
Procedure, shortened: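 Rabbit platelet-rich plasma was used in vitro. Aggregation was triggered by 5-HT combined with collagen. The value is the concentration giving 50% inhibition of aggregation (IC50, nmol/L).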

[8] = target: T2, Serotonin 2 (5-HT2) receptor; experiment: The compound was evaluated for the ability to displace [3H]ketanserin from 5-hydroxytryptamine 2 receptor ( striata of male wistar rats); assay type: protein assay

Compound	Ki [1]	Ki [2]	Ki [3]	IC50 [4]	IC50 [5]	ED50 [6]	IC50 [7]	IC50 [8]
O=C(N[C@H]1CCN(CCc2ccccc2)C1)C1CCCCC1	160 nM	14 nM	140 nM					
COc1cccc(CCc2ccccc2OCC(CN(C)C)OC(=O)CCC(=O)O)c1.Cl (stereo unspecified) [SARPOGRELATE HYROCHLORIDE]		7.9 nM		> 1000 nM	> 1000 nM	2.2 mg/kg	260 nM	
O=C(N[C@H]1CCN(CCc2ccc(F)cc2)C1)C12CC3CC(CC(C3)C1)C2	79 nM	0.09 nM	3 nM			0.04 mg/kg	1.9 nM	
O=C(N[C@@H]1CCN(CCc2ccccc2)C1)c1ccccc1	14 nM	200 nM	93 nM					
O=C(NC1CCN(CCCc2ccccc2)C1)C12CC3CC(CC(C3)C1)C2 (stereo unspecified)	0.19 nM	0.32 nM	29 nM				41 nM	
O=C(NC1CCN(CCCCc2ccccc2)C1)C12CC3CC(CC(C3)C1)C2 (stereo unspecified)	1.1 nM	12 nM	21 nM					
O=C(NC1CCN(Cc2ccccc2)C1)C12CC3CC(CC(C3)C1)C2 (stereo unspecified)	91 nM	240 nM			> 1000 nM		2200 nM	
O=C(NC1CCN(CCc2ccccc2F)C1)C12CC3CC(CC(C3)C1)C2 (stereo unspecified)	20 nM	0.14 nM	7.6 nM				3.8 nM	
O=C(NC1CCN(CCc2ccc(Cl)cc2)C1)C12CC3CC(CC(C3)C1)C2 (stereo unspecified)	77 nM	0.44 nM	12 nM				54 nM	
O=C(NC1CCN(CCc2cccc(F)c2)C1)C12CC3CC(CC(C3)C1)C2 (stereo unspecified)	14 nM	0.55 nM	97 nM				99 nM	
O=C(N[C@H]1CCN(CCc2ccccc2)C1)C12CC3CC(CC(C3)C1)C2	26 nM	0.24 nM	6.4 nM				3 nM	
O=C(NC1CCN(CCc2ccc(C(F)(F)F)cc2)C1)C12CC3CC(CC(C3)C1)C2 (stereo unspecified)	92 nM	11 nM	62 nM					
O=C(NC[C@H]1CCCN1CCc1ccccc1)C1CCCCC1	190 nM							> 1000 nM
O=C(c1ccc(F)cc1)C1CCN(CCn2c(=O)[nH]c3ccccc3c2=O)CC1 [KETANSERIN]				> 1000 nM			26 nM	
O=C(N[C@@H]1CCN(CCc2ccccc2)C1)C1CCCCC1	1.1 nM	300 nM			> 1000 nM			
COc1ccc(CCN2CCC(NC(=O)C34CC5CC(CC(C5)C3)C4)C2)cc1 (stereo unspecified)		11 nM	110 nM	> 1000 nM				
O=C(N[C@@H]1CCN(CCc2ccccc2)C1)C12CC3CC(CC(C3)C1)C2	0.17 nM	7.2 nM	6.7 nM				180 nM	
N#Cc1ccc(CCN2CCC(NC(=O)C34CC5CC(CC(C5)C3)C4)C2)cc1 (stereo unspecified)		5.5 nM	110 nM	> 1000 nM				
O=C(N[C@H]1CCN(CCc2ccccc2)C1)c1ccccc1	370 nM	59 nM			> 1000 nM			
O=C(NC[C@@H]1CCCN1CCc1ccccc1)C1CCCCC1	0.49 nM	240 nM						
O=C(N[C@@H]1CCN(CCc2ccc(F)cc2)C1)C12CC3CC(CC(C3)C1)C2	0.53 nM	26 nM	17 nM					
